# CHOP inhibitor: inhibitors of CHOP promoter induction, primary screen, cell-based, unfolded protein response, luciferase reporter; CHO-K1 CHOP-promoter luciferase, tunicamycin-induced, 15-18 h; inhibition, % at 10 µM; 220,000 tested, 3.8% active;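 active means compounds that reduced the stress-induced luciferase reporter signal by more than about 70% of percent inhibition, limit read from the data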;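 further: 0% = tunicamycin plus vehicle and 100% = wells without tunicamycin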
# Bfl-1 A1 inh: caspase 3/7 activation in MEF A1-2A-BIM cells, primary screen, A1 inhibitor project, cell-based, luminescence, HTS; Caspase-Glo 3/7 luminescence, 3 h; percent of clofoctol response, vehicle zero; caspase activation, % (no concentration beside the values); 330,000 tested, 0.066% active; AID 2462, 2010;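 active means over half of replicate activation scores above 10%, or exactly half above 10 with the replicate mean above 10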
# CHOP UPR activ: activators of apoptotic CHOP UPR arm, primary screen, cell-based, CHO-CHOP luciferase reporter, luminescence, uHTS | activation, % at 10 µM | AID 449763, 2010 | 330,000 tested, 0.34% active | UPR activation; percent of tunicamycin response over DMSO baseline;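 active means at 10 µM dose, activation of 40% or more, normalized to positive control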;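 further: 100% = tunicamycin at 10 µg/mL and 0% = DMSO alone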
#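 Test system: CHO CHOP reporter cells. Input: 500 CHO-CHOP cells per well. Medium: F12 with 10% FBS. Technique: luciferase luminescence. Measure: percent activation relative to tunicamycin control. Dosing: 10 µM compound, 0.5% DMSO. Timing: 16-18 h cell attachment, then 6 h compound exposure, 37 °C.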
# XBP1 UPR activ: activators of adaptive XBP1 UPR arm, primary screen, cell-based, CHO-XBP1 luciferase reporter, luminescence, uHTS; IRE1-XBP1 UPR activation; percent of tunicamycin response, DMSO as zero; activation, % at 20 µM; 330,000 tested, 0.33% active; AID 463104, 2010;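 active means versus positive control, 20 µM dose yields 30% or more activation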;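 further: 100% = tunicamycin at 10 µg/mL and 0% = DMSO only wells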
#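 Material: IRE1-XBP1 luciferase reporter CHO line / Quantity: one thousand reporter cells per well / Buffer or medium: F12 with 10% serum / Compound: 20 µM single concentration, DMSO 1% / Times: 6 h treatment, 37 °C / Detection: Steady-Glo luciferase glow luminescence, 10 min after reagent addition / Benchmarks: tunicamycin high, DMSO low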
# The depositor's hits bear a star; ? = inconclusive; . = no result shown. The sample as a whole holds a higher share of hits than the screen did.
SMILES,CHOP inhibitor,Bfl-1 A1 inh,CHOP UPR activ,XBP1 UPR activ
COC(=O)C1=C(C(=O)OC)SC2(S1)C(C(=O)OC)=C(C(=O)OC)SC1=C2c2cc(C)ccc2NC1(C)C,73*,0,37,12
COc1cc(C(=O)NC2CCCCC2)ccc1OCc1ccc(Cl)cc1Cl,85*,-1,2,2
Cc1nn(-c2ccccc2)c2c1C(c1ccc([N+](=O)[O-])cc1)C(C#N)=C(N)O2 (stereo not drawn),25,-1,-1,-11
O=C(Oc1cccc2cccnc12)c1cccc(N2C(=O)C3C4CCC(C4)C3C2=O)c1 (stereo not drawn),84*,0,2,0
COCc1c(C#N)c(NCc2cc(OC)c(OC)c(OC)c2)nc(C)c1[N+](=O)[O-],28,0,2,-5
Cc1cccc(NC(=O)CCS(=O)(=O)c2cc3c(cc2Cl)NC(=O)CO3)c1,.,-1,-1,-6
CC1=CC(C)(C)N2C(=O)C3(C(C#N)=C(N)Oc4cc(O)ccc43)c3c(C)c(C)cc1c32 (stereo not drawn),96*,-1,1,4
COc1ccc(CC(=O)OCC(=O)NC(=O)NC23CC4CC(CC(C4)C2)C3)cc1,96*,0,-1,-2
O=C(NCc1cc(C(F)(F)F)ccc1Cl)c1cccc2c1C(=O)c1ccc(-c3ccc(OC(F)(F)F)cc3)cc1S2(=O)=O,.,0,91*,162*
CC(=O)OC[C@]12CC[C@H]3[C@@](C)(CC[C@H]4C(C)(C)CCC[C@]34C)[C@@H]1C[C@@H](C1=CC(=O)O[C@@H]1OC(C)=O)O2,.,?,-9,-10
COc1cccc(/C=N/NC(=O)c2ccc([N+](=O)[O-])cc2Cl)c1O,70*,0,0,-2
N#Cc1c(C(F)(F)F)cc(C2CC2)nc1N1CCCC1,83*,1,-2,-2
c1ccc(Cn2nnc3c(N4CCOCC4)ncnc32)cc1,-2,-1,0,-3
CC1(C)Cc2c(c(N3CCOCC3)nc3sc4c(NCc5ccco5)nnnc4c23)CS1,-8,0,-3,9
O=C(Cc1cc(=O)oc2cc(O)ccc12)NC(Cc1ccc(Cl)cc1)C(=O)O (stereo not drawn),.,0,1,-3
Oc1ccc(NCc2ccccc2OCc2ccccc2F)cc1,85*,-2,3,9
CCOc1cc(/C=N\NC(=O)c2ccc(NC(=O)C(C)(C)C)cc2)ccc1OC(=O)c1ccc(C)cc1,83*,1,6,5
CN(C)c1nn(C(=O)Nc2cccc(C(F)(F)F)c2)cc1-c1ccccc1,90*,0,-1,-1
NC(=O)c1ccsc1NC(=O)COC(=O)Cc1cccc2ccccc12,85*,-2,0,-1
CCOc1ccc(NC(=O)CCCOc2cc(=O)n(C)c3ccccc23)cc1,74*,0,2,1
CC1(C)CC(=O)C/C(=N/NC(=O)COc2ccc3ccccc3c2Br)C1,.,-1,-1,-1
O=C(Nc1ccc2c(c1)C(=O)N(CC1CCCO1)C2=O)c1cccc(Br)c1 (stereo not drawn),73*,1,3,2
O=c1[nH]c(=O)c2nc3c4ccccc4c4ccccc4c3nc2[nH]1,78*,3,4,2
Cc1cc(C(=O)COC(=O)c2ccc[nH]c2=O)c(C)n1-c1ccc(F)cc1,75*,-1,-7,-5
O=C(COc1ccc(Cl)cc1Cl)N/N=C/CCc1ccccc1,75*,0,0,0
SMILES,CHOP inhibitor,Bfl-1 A1 inh,CHOP UPR activ,XBP1 UPR activ
CN(C)C(=O)CCC(=O)N1CCCC(C(=O)c2ccc(C(F)(F)F)cc2)C1 (stereo not drawn),.,1,1,-1
CC(C)n1cc(CN2CCC(Oc3ccc(C(=O)N4CCCCC4)cc3)CC2)cn1,.,0,-1,-1
COc1ccc(C(=O)/C=C/Nc2ccc(S(=O)(=O)Nc3cccc(C(C)=O)c3)cc2)cc1,79*,0,8,1
O=C(COC(=O)CNS(=O)(=O)c1ccc(Cl)cc1)NC1CCCCC1,.,.,0,1
CCOC(=O)CN1C(=O)NC2(CCCc3ccccc32)C1=O (stereo not drawn),.,-1,0,1
Cc1nc(N2CCN(c3ccccc3)CC2)[nH]c(=O)c1CCC(C)C,15,1,3,1
COc1cccc(NC(=O)NCCc2ccc(Cl)cc2)c1,-5,0,-1,-2
COc1ccc(N2C(=S)N=C(Nc3ccccc3)C23CCCCC3)cc1,101*,0,-1,7
COc1ccc(-c2ccnc(-c3ccc(OCCCF)cc3)n2)cc1,71*,-1,-1,1
CCCN(C(=O)CCNC(=O)c1ccc(Cl)cc1)c1c(N)n(Cc2ccccc2)c(=O)[nH]c1=O,.,-1,-1,-3
O=c1[nH]c2ccccc2n1CCC1CCCCC1,86*,1,2,1
Cc1ccc(C)c(Cn2nnc3c(=O)[nH]c(C4CCCN(S(=O)(=O)Cc5ccccc5)C4)nc32)c1 (stereo not drawn),.,-1,1,103*
CC1(c2nnc(-c3cccc(Cl)c3)o2)CC(c2cccc([N+](=O)[O-])c2)=NO1 (stereo not drawn),.,0,-1,2
CCC(CC)NC(=O)CON=C1c2ccccc2-c2ccccc21,72*,-1,0,-2
CC(=O)N1c2ccc(S(=O)(=O)N3CCC(C(=O)N4CC(C)CC(C)C4)CC3)cc2CC1C (stereo not drawn),.,0,0,-2
CCc1ccc(NC(=O)c2ccc(NC3=NC4CS(=O)(=O)CC4S3)cc2)cc1 (stereo not drawn),.,0,2,-2
COc1ccc(CCN(C(=O)C(F)(F)F)C(C(=O)NC2CCCCC2)c2cccs2)cc1 (stereo not drawn),16,-1,-1,-1
Cc1cccc(N/C(N)=N/c2nc(CSc3ccc(Cl)cc3)cc(=O)[nH]2)c1,-3,0,17,38*
NC(=O)C[C@H](N)c1cn([C@@H](CC(N)=O)C(=O)N2CCNCC2)nn1,.,0,-1,1
Cc1ccc(S(=O)(=O)NC2CCCCC2)cc1,.,1,2,-1
CCN(CC)CCNC(=O)c1ccc(N2CCCCC2)c(NS(=O)(=O)c2ccc(C)cc2)c1,72*,0,-2,0
O=c1cc(N2CCCCC2)c(-c2ccccc2)nn1Cc1ccccc1,85*,-1,0,0
Nc1ncnc2c1ncn2[C@@H]1O[C@H](C(=O)NC2CC2)[C@H](O)C1O (stereo partly drawn),-19,.,.,.
O=C(Nc1scc(-c2ccccc2)c1C(=O)O)c1ccco1,73*,-1,1,-4
CCOC(=O)c1c(-c2ccc(F)cc2)csc1NC(=O)C1CCCO1 (stereo not drawn),75*,0,-2,-3
COc1cccc(C2=NN(C(=O)c3cccs3)C(O)(C(F)(F)F)C2)c1 (stereo not drawn),75*,0,1,11
CS(=O)(=O)N(CC(=O)N1CCN(c2ccccc2F)CC1)C1CCCCC1,2,0,0,-1

# High-throughput results deposited in PubChem by several laboratories.
